According to ChEMBL document CHEMBL1641511, “Microwave-assisted synthesis of quinoline, isoquinoline, quinoxaline and quinazoline derivatives as CB2 receptor agonists” (Bioorg Med Chem, 2011):
Calls of active or inactive are those of the source. The rule behind the calls is not given here.

Tests used:
[1] = biological target: Cannabinoid receptor 2 (Homo sapiens) (UniProt P34972); test: Agonist activity at human recombinant cannabinoid CB2 receptor expressed in CHO cells at 10 uM by [35S]GTPgammaS binding assay; type: functional, cell-based
Cannabinoid receptor 2 (Homo sapiens), sequence (P34972 whole entry): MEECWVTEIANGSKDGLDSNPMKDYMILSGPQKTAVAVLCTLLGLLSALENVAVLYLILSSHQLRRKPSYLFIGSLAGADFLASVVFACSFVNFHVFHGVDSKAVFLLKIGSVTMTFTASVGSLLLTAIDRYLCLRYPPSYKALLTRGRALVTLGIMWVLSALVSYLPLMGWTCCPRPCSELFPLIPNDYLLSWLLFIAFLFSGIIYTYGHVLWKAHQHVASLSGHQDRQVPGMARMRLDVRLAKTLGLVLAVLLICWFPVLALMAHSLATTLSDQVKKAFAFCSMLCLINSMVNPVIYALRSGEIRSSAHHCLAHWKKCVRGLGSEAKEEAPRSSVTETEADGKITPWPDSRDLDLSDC
How it was run: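 Single-point screen for G-protein activation at hCB2 with [35S]GTPγS binding, ligand at 10 µM. Response given relative to the 10 nM HU-210 agonist response, in percent. Mean SEM of at least three experiments, each done in duplicate.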

[2] = biological target: Cannabinoid receptor 1 (Rattus norvegicus) (UniProt P20272); test: Antagonist activity at rat cannabinoid CB1 receptor in Wistar rat cerebellar membranes at 10 uM by [35S]GTPgammaS binding assay; type: functional, cell membranes; details: Cerebellum, Membrane
Cannabinoid receptor 1 (Rattus norvegicus), sequence (P20272 whole entry): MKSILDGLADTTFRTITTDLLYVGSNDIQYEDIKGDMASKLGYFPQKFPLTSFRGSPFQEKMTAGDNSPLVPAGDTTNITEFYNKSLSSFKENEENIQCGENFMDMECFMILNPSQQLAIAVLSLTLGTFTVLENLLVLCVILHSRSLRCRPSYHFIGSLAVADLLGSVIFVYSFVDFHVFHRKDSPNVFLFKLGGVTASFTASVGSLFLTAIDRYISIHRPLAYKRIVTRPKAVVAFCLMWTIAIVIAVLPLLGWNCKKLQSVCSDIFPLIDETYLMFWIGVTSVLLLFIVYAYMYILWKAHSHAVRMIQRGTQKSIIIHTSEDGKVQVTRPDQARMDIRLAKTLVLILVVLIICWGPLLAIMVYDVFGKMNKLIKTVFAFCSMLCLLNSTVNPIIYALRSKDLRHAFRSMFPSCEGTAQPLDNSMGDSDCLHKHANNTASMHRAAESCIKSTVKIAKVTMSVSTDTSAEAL
How it was run: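 Uses non-recombinant rat cerebellar membrane fractions as the CB1 source, with [35S]GTPγS binding. Ligand screened at 10 µM for its ability to antagonize the agonist response to 10 nM HU-210.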

[3] = biological target: Cannabinoid receptor 2 (Homo sapiens) (UniProt P34972); test: Agonist activity at human recombinant cannabinoid CB2 receptor expressed in CHO cells by [35S]GTPgammaS binding assay relative to HU-210; type: functional, cell-based
How it was run: (§1)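 hCB2 [35S]GTPγS binding concentration–response curves, run only for ligands giving over 50% relative activity at 10 µM. logEC50 and Emax come from nonlinear regression fitted to a sigmoidal concentration–response equation. Emax is given as percent of the 10 nM HU-210 response. Mean SEM of at least three experiments in duplicate.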

[4] = biological target: Cannabinoid receptor 2 (Homo sapiens) (UniProt P34972); test: Agonist activity at human recombinant cannabinoid CB2 receptor expressed in CHO cells by [35S]GTPgammaS binding assay; type: functional, cell-based; how it was run: as §1
[5] = biological target: Cannabinoid receptor 1 (Rattus norvegicus) (UniProt P20272); test: Antagonist activity at rat cannabinoid CB1 receptor in Wistar rat cerebellar membranes by [35S]GTPgammaS binding assay; type: functional, cell membranes; details: Cerebellum, Membrane
How it was run: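 Non-recombinant rat cerebellar membrane fractions, [35S]GTPγS binding. Compounds screened at a single concentration for their ability to antagonise the response to 10 nM HU-210 agonist.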

Activity [1] [%] | Activity [2] | Compound | Emax [3] [%] | pEC50 [4] | logEC50 [5]
3 | inactive | CCOC(=O)c1ccc(Nc2ccc3ccccc3n2)cc1 |  |  | 
38 | inactive | c1ccc(Nc2ncc3ccccc3n2)cc1 |  |  | 
33 | inactive | c1ccc(Sc2nccc3ccccc23)cc1 |  |  | 
44 | inactive | c1ccc2nc(NCC3CCCCC3)ccc2c1 |  |  | 
48 | inactive | FC(F)(F)c1ccc(Nc2ccc3ccccc3n2)cc1 |  |  | 
4 | inactive | COC(=O)c1cc2ccccc2c(Nc2cccc(C(F)(F)F)c2)n1 |  |  | 
13 | inactive | O=C(NC1CCCCC1)c1cc2ccccc2c(Nc2cccc(C(F)(F)F)c2)n1 |  |  | 
-2 | inactive | O=C(NCC1CCCCC1)c1cc2ccccc2c(Nc2cccc(C(F)(F)F)c2)n1 |  |  | 
13 | inactive | c1ccc(Sc2cnc3ccccc3c2)cc1 |  |  | 
43 | inactive | FC(F)(F)c1ccccc1Nc1nccc2ccccc12 |  |  | 
7 | inactive | c1ccc(Nc2nccc3ccccc23)cc1 |  |  | 
1 | inactive | COc1ccccc1NC(=O)c1cnc(Nc2cccc(C(F)(F)F)c2)c2ccccc12 |  |  | 
25 | inactive | FC(F)(F)c1ccc(Nc2nccc3ccccc23)cc1 |  |  | 
31 | inactive | c1ccc(Oc2nccc3ccccc23)cc1 |  |  | 
33 | inactive | COc1cc(C(F)(F)F)ccc1Nc1ccc2ccccc2n1 |  |  | 
10 | inactive | c1ccc(Nc2ncnc3ccccc23)cc1 |  |  | 

Activity [1] [%] | Activity [2] | Compound | Emax [3] [%] | pEC50 [4] | logEC50 [5]
21 | inactive | O=C(NCc1ccccc1)c1cnc(Nc2cccc(C(F)(F)F)c2)c2ccccc12 |  |  | 
8 | inactive | Oc1ccc(Nc2ccc3ccccc3n2)cc1 |  |  | 
18 | inactive | c1ccc(Cc2ccccc2Nc2ccc3ccccc3n2)cc1 |  |  | 
20 | inactive | c1ccc(CNc2ccc3ccccc3n2)cc1 |  |  | 
20 | inactive | OCCc1ccc(Nc2ccc3ccccc3n2)cc1 |  |  | 
10 | inactive | CCCCCCNc1ccc2ccccc2n1 |  |  | 
7 | inactive | c1ccc2nc(N3CCOCC3)ccc2c1 |  |  | 
9 | inactive | c1ccc(Nc2ccnc3ccccc23)cc1 |  |  | 
39 | inactive | c1ccc(Nc2ccc3ccccc3n2)cc1 |  |  | 
30 | inactive | c1ccc(Nc2cnc3ccccc3n2)cc1 |  |  | 
25 | inactive | N#Cc1cccc(Nc2ccc3ccccc3n2)c1 |  |  | 
22 | inactive | c1ccc2nc(NC3CCCC3)ccc2c1 |  |  | 
17 | inactive | c1ccc(Oc2cnc3ccccc3c2)cc1 |  |  | 
10 | inactive | c1ccc2nc(N3CCCCC3)ccc2c1 |  |  | 
20 | inactive | CN(C)c1ccc(Nc2ccc3ccccc3n2)cc1 |  |  | 
0 | inactive | O=C(NCc1ccccc1)c1cc2ccccc2c(Nc2cccc(C(F)(F)F)c2)n1 |  |  | 

Compound | Activity [1] [%] | Activity [2] | Emax [3] [%] | pEC50 [4] | logEC50 [5]
Clc1cccc(Nc2ccc3ccccc3n2)c1 | 58 | inactive | 70 | 5.6 | 
FC(F)(F)c1cccc(Nc2ncc3ccccc3n2)c1 | 53 | inactive | 67 | 5.5 | 
COc1cccc(Nc2ccc3ccccc3n2)c1 | 50 | inactive | 61 | 5.6 | 
O=C(c1cnc(Nc2cccc(C(F)(F)F)c2)c2ccccc12)N1CCOCC1 | 76 |  | 75 | 7.8 | 5
COc1ccc(Nc2ccc3ccccc3n2)cc1 | 49 | inactive | 51 | 5.7 | 
Brc1cccc(Nc2ccc3ccccc3n2)c1 | 64 | inactive | 69 | 5.7 | 
c1ccc(Sc2ccc3ccccc3n2)cc1 | 47 | inactive | 61 | 5.4 | 
FC(F)(F)c1cccc(Nc2cnc3ccccc3n2)c1 | 52 | inactive | 69 | 5.4 | 
O=C(NC1CCCCC1)c1cnc(Nc2cccc(C(F)(F)F)c2)c2ccccc12 | 54 | inactive | 73 | 5.7 | 
FC(F)(F)c1cccc(Nc2nccc3ccccc23)c1 | 102 | inactive | 124 | 5.8 | 
COc1ccccc1Nc1ccc2ccccc2n1 | 69 | inactive | 102 | 5.3 | 
O=C(NCC1CCCCC1)c1cnc(Nc2cccc(C(F)(F)F)c2)c2ccccc12 | 58 | inactive | 67 | 5.8 | 
c1ccc2nc(NC3CCCCC3)ccc2c1 | 57 | inactive | 88 | 5.2 | 
FC(F)(F)c1cccc(Nc2ncnc3ccccc23)c1 | 68 | inactive | 79 | 5.6 | 
Clc1ccccc1Nc1ccc2ccccc2n1 | 56 | inactive | 91 | 5.2 | 
FC(F)(F)c1cccc(Nc2ccnc3ccccc23)c1 | 50 | inactive | 58 | 5.5 | 
FC(F)(F)c1cccc(Nc2ccc3ccccc3n2)c1 | 64 | inactive | 65 | 5.9 | 
Clc1ccc(Nc2ccc3ccccc3n2)cc1 | 75 | inactive | 80 | 5.7 | 
FC(F)(F)c1ccccc1Nc1ccc2ccccc2n1 | 63 | inactive | 103 | 5.2 | 
